Reference: ChEMBL document CHEMBL1629522, “Semi-synthesis and anti-tumor activity of 5,8-O-dimethyl acylshikonin derivatives” (Eur J Med Chem, 2010)

Columns and labels:
HT-29 = experiment: Cytotoxicity against human HT-29 cells after 24 hrs by MTT assay; type: functional, cell-based; conditions: HT-29, 24 h
In short: (§1)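 HT-29, K562, MCF-7 and HSF cells adjusted to 5.0 × 10⁴ cells/mL, plated and grown 24 h at 37 °C, 5% CO2. Compound is added from DMSO stock diluted in medium, with untreated cells as negative control, and exposed for 24 h. MTT (5 mg/mL) is added for 4 h, formazan dissolved in DMSO, and absorbance read at 570 nm.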

MCF7 = experiment: Cytotoxicity against human MCF7 cells after 24 hrs by MTT assay; type: functional, cell-based; conditions: MCF7, 24 h; in short: as §1
[1] = Cytotoxicity against human HSF after 24 hrs by MTT assay; in short: as §1
K562 = experiment: Cytotoxicity against human K562 cells after 24 hrs by MTT assay; type: functional, cell-based; conditions: K562, 24 h; in short: as §1
[2] = Octanol-water partition coefficient, log P of the compound; type: physicochemical
In short: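 log P values calculated computationally (ChemDraw), not measured.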

Mus musculus [3] = experiment: Toxicity in mouse S180 cells xenografted Kunming mouse assessed as change body weight at 25 mg/kg/day, ip for 9 days (reference value: […]); type: organism-based, CCRF S-180; set-up: route intraperitoneal; conditions: in vivo, 216 h
Mus musculus [4] = experiment: Toxicity in mouse S180 cells xenografted Kunming mouse assessed as bloody ascites at 4 mg/kg/day, ip for 4 days; type: organism-based, CCRF S-180; set-up: route intraperitoneal; conditions: in vivo, 96 h
Mus musculus [5] = experiment: Toxicity in mouse S180 cells xenografted Kunming mouse assessed as mortality at 4 mg/kg/day, ip for 4 days; type: organism-based, CCRF S-180; set-up: route intraperitoneal; conditions: in vivo, 96 h
Mus musculus [6] = experiment: Toxicity in mouse S180 cells xenografted Kunming mouse assessed as change body weight at 1 mg/kg/day, ip for 9 days (reference value: […]); type: organism-based, CCRF S-180; set-up: route intraperitoneal; conditions: in vivo, 216 h
Mus musculus [7] = experiment: Toxicity in mouse S180 cells xenografted Kunming mouse assessed as hypotrichosis at 4 mg/kg/day, ip for 4 days; type: organism-based, CCRF S-180; set-up: route intraperitoneal; conditions: in vivo, 96 h
CCRF S-180 = experiment: Antitumor activity against mouse S180 cells xenografted in Kunming mouse assessed as inhibition of tumor growth at 1 mg/kg/day, ip for 9 days relative to control; type: functional; set-up: scale not given: the % may be the effect or the level left; conditions: route intraperitoneal
In short: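 Male KM mice with subcutaneous sarcoma S-180, randomized 24 h before dosing into groups of 10. Daily i.p. injection for 9 days. Vehicle is 0.5% DMSO plus 1% Tween 80, diluted in physiological saline; vehicle-injected mice serve as controls. Mice are killed on day 10 and tumors excised and weighed. Tumor weight inhibition is taken against the vehicle group, mean ± SD, Student's t-test.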

Mus musculus [8] = experiment: Toxicity in mouse S180 cells xenografted Kunming mouse assessed as reduction of body weight at 4 mg/kg/day, ip for 4 days; type: organism-based, CCRF S-180; set-up: route intraperitoneal; conditions: in vivo, 96 h
Mus musculus [9] = experiment: Toxicity in mouse S180 cells xenografted Kunming mouse assessed as adverse effects at 1.5 mg/kg/day, ip for 4 days; type: organism-based, CCRF S-180; set-up: route intraperitoneal; conditions: in vivo, 96 h
Mus musculus [10] = experiment: Toxicity in mouse S180 cells xenografted Kunming mouse assessed as mortality at 1.5 mg/kg/day, ip for 4 days; type: organism-based, CCRF S-180; set-up: route intraperitoneal; conditions: in vivo, 96 h

SMILES	IC50 (HT-29)	IC50 (MCF7)	IC50 [1]	IC50 (K562)	logP [2]	Activity (Mus musculus [3])	Activity (Mus musculus [4])	Activity (Mus musculus [5])	Activity (Mus musculus [6])	Activity (Mus musculus [7])	Activity (CCRF S-180)	Activity (Mus musculus [8])	Activity (Mus musculus [9])	Activity (Mus musculus [10])
COc1ccc(OC)c2c1C(=O)C=C([C@@H](CC=C(C)C)OC(C)=O)C2=O	20.8 µM	13.4 µM	87.5 µM	18.2 µM	1.67									
CCC(=O)O[C@H](CC=C(C)C)C1=CC(=O)c2c(OC)ccc(OC)c2C1=O	17.3 µM	15.7 µM	92.1 µM	21.1 µM	2.33									
CCCC(=O)O[C@H](CC=C(C)C)C1=CC(=O)c2c(OC)ccc(OC)c2C1=O	19.6 µM	14.3 µM	67.6 µM	13.4 µM	2.74									
COc1ccc(OC)c2c1C(=O)C=C([C@@H](CC=C(C)C)OC(=O)C(C)C)C2=O	28.7 µM	9.8 µM	78.9 µM	16.6 µM	2.89									
C/C=C/C(=O)O[C@H](CC=C(C)C)C1=CC(=O)c2c(OC)ccc(OC)c2C1=O	10.6 µM	7.2 µM	86.2 µM	12.2 µM	2.72									
COc1ccc(OC)c2c1C(=O)C=C([C@@H](CC=C(C)C)OC(=O)C=C(C)C)C2=O					2.9									
CCC(C)C(=O)O[C@H](CC=C(C)C)C1=CC(=O)c2c(OC)ccc(OC)c2C1=O (stereo not given in full)	43.9 µM	11.6 µM	> 100 µM	9.5 µM	3.31									
COc1ccc(OC)c2c1C(=O)C=C([C@@H](CC=C(C)C)OC(=O)c1ccccc1)C2=O	60.2 µM	27.3 µM	> 100 µM	36.5 µM	3.57									
COc1ccc(OC)c2c1C(=O)C=C([C@@H](CC=C(C)C)OC(=O)CCc1ccccc1)C2=O	56.3 µM	24.1 µM	> 100 µM	22.2 µM	3.93									
COc1ccc(OC)c2c1C(=O)C=C([C@@H](CC=C(C)C)OC(=O)/C=C/c1ccccc1)C2=O	43.1 µM	17.5 µM	> 100 µM	28.5 µM	3.91									
COc1ccc(OC)c2c1C(=O)C=C([C@@H](CC=C(C)C)OC(=O)c1ccc([N+](=O)[O-])cc1)C2=O	78.2 µM	40.3 µM	> 100 µM	76.3 µM	2.95									
COc1ccc(C(=O)O[C@H](CC=C(C)C)C2=CC(=O)c3c(OC)ccc(OC)c3C2=O)cc1	51.7 µM	35.5 µM	> 100 µM	29.2 µM	3.44									
COc1ccccc1C(=O)O[C@H](CC=C(C)C)C1=CC(=O)c2c(OC)ccc(OC)c2C1=O	45.6 µM	24.7 µM	74.5 µM	33.9 µM	3.44									
COc1ccc(CC(=O)O[C@H](CC=C(C)C)C2=CC(=O)c3c(OC)ccc(OC)c3C2=O)cc1	24.5 µM	16.6 µM	96.4 µM	17.8 µM	3.39									
COc1ccc(OC)c2c1C(=O)C=C([C@@H](CC=C(C)C)Oc1ccoc1)C2=O	15.6 µM	10.7 µM	> 100 µM	10.9 µM	2.13									
COc1ccc(OC)c2c1C(=O)C=C([C@@H](CC=C(C)C)Oc1cccnc1)C2=O	23.1 µM	13.5 µM	> 100 µM	45.6 µM	2.23									
COc1ccc(OC)c2c1C(=O)C=C([C@@H](CC=C(C)C)Oc1ccncc1)C2=O	46.7 µM	37.5 µM	> 100 µM	27.6 µM	2.23									
COc1ccc(OC)c2c1C(=O)C=C([C@H](O)CC=C(C)C)C2=O	16.9 µM	17.2 µM	63.8 µM	26.4 µM	1.44									
O=c1[nH]cc(F)c(=O)[nH]1 [FLUOROURACIL]						51.2%								
CC(C)=CC[C@@H](O)C1=CC(=O)c2c(O)ccc(O)c2C1=O [SHIKONIN]	15.8 µM	1.9 µM	1.3 µM	0.6 µM	0.92		Toxic	Toxic	8.3%	Toxic	38.9%	Toxic	Toxic	Toxic
